Test results: ChEMBL document CHEMBL4257570, “Discovery and optimization of a novel series of pyrazolyltetrahydropyran N-type calcium channel (Cav 2.2) blockers for the treatment of pain” (Bioorg Med Chem Lett, 2018)
The source made the active and inactive calls.

Assays:
[1] = Metabolic stability of human liver microsomes assessed as parent compound remaining after 10 mins; type: ADME, microsome; conditions: read-out: Stability
[2] = biological target: T1, Voltage-dependent N-type calcium channel subunit alpha-1B (Homo sapiens, UniProt Q00975); assay: Inhibition of Cav2.2 (unknown origin) expressed in HEK293 cells assessed as decrease in KCl depolarization-induced Ca2+ influx measured for 5 mins by fluorescence based FDSS assay; type: cell-based
Target sequence in this assay (Q00975 whole entry): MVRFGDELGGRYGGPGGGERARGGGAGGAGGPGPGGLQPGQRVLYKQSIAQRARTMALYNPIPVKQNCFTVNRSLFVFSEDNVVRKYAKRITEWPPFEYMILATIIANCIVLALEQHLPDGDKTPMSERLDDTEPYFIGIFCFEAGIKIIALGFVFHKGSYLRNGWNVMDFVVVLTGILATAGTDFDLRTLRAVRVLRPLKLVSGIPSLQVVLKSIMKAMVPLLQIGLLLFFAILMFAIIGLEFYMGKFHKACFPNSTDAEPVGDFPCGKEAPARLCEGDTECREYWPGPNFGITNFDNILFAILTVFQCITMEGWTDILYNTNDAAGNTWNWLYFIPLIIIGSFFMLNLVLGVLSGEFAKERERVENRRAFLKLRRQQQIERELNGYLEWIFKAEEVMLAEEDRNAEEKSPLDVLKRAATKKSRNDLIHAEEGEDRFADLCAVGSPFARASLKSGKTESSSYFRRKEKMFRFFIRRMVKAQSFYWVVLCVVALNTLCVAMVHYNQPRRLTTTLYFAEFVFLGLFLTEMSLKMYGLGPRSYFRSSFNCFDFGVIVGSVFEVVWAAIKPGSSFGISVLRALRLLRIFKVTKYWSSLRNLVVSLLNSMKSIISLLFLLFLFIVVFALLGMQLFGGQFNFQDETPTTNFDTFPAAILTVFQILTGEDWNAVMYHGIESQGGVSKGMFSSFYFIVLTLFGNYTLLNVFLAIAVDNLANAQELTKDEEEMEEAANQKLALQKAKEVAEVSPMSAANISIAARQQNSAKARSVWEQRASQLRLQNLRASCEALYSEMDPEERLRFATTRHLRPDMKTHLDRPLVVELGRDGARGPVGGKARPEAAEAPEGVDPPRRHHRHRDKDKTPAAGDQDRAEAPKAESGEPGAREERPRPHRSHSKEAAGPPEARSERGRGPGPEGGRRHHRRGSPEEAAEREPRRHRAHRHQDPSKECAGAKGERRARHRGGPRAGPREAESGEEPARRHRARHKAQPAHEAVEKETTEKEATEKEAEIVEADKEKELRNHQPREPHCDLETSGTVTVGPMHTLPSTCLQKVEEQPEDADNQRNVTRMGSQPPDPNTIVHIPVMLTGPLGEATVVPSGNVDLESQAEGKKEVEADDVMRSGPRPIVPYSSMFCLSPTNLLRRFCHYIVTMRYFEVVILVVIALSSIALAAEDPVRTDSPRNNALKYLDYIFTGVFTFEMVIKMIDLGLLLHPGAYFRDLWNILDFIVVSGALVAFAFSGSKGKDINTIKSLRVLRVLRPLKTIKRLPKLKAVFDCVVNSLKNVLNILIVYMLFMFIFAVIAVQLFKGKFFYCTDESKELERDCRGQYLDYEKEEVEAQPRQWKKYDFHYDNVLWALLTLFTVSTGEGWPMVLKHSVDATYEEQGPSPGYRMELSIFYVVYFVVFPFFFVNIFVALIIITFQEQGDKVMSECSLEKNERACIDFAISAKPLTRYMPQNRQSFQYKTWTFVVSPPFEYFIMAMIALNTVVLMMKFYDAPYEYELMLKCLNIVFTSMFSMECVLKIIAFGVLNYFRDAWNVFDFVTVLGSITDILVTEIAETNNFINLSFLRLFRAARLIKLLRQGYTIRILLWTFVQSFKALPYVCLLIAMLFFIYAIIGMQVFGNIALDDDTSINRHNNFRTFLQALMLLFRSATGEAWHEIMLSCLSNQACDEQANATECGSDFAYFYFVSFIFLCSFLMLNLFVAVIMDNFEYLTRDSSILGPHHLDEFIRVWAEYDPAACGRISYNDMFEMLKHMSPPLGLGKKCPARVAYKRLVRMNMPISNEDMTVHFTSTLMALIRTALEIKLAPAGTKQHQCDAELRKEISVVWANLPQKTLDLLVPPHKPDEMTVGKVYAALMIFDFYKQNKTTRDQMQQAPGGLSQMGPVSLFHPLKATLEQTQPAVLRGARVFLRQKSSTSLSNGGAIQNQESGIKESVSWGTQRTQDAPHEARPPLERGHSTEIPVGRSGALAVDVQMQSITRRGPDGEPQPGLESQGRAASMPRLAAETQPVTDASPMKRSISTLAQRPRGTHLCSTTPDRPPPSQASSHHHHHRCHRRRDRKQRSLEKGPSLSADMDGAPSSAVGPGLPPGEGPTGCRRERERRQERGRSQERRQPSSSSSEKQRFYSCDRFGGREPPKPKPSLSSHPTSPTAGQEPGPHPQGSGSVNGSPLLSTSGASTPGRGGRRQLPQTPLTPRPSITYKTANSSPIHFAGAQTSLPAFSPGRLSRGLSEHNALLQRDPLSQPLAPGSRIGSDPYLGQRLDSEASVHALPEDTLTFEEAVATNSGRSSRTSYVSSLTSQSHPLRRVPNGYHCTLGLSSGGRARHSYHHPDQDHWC

[3] = Metabolic stability of rat liver microsomes assessed as parent compound remaining after 10 mins; type: ADME, microsome; conditions: read-out: Stability
[4] = biological target: T1, Voltage-dependent N-type calcium channel subunit alpha-1B; assay: Inhibition of high frequency stimulation-induced Cav2.2 (unknown origin) expressed in HEK293 cells at -80 mV holding membrane potential by automated patch clamp assay; type: cell-based
Target sequence in this assay (Q00975 whole entry): as above

[5] = biological target: T1, Voltage-dependent N-type calcium channel subunit alpha-1B; assay: Inhibition of low frequency stimulation-induced Cav2.2 (unknown origin) expressed in HEK293 cells at -80 mV holding membrane potential by automated patch clamp assay; type: cell-based
Target sequence in this assay (Q00975 whole entry): as above

[6] = biological target: T1, Voltage-dependent N-type calcium channel subunit alpha-1B; assay: Inhibition of high frequency stimulation-induced Cav2.2 (unknown origin) expressed in HEK293 cells at 5 uM at -80 mV holding membrane potential by automated patch clamp assay relative to control; type: cell-based
Summary of the method: (§1)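 Automated whole-cell patch clamp (QPatch-HT) on HEK293 cells stably expressing Cav2.2. Each trial was the 4th train at each drug concentration. 60 μM CdCl2 set the 0% level, and vehicle-treated cells were used to correct for rundown.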
Target sequence in this assay (Q00975 whole entry, looked up): as the sequence (Q00975 whole entry) above

[7] = biological target: T1, Voltage-dependent N-type calcium channel subunit alpha-1B; assay: Inhibition of low frequency stimulation-induced Cav2.2 (unknown origin) expressed in HEK293 cells at 5 uM at -80 mV holding membrane potential by automated patch clamp assay relative to control; type: cell-based; summary of the method: as §1
Target sequence in this assay (Q00975 whole entry, looked up): as the sequence (Q00975 whole entry) above

[8] = Volume of distribution at steady state in rat at 6 mg/kg, po or 1.2 mg/kg, iv; type: ADME, organism-based; conditions: in vivo, read-out: Vdss
Summary of the method: (§2)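 Rat PK: oral and intravenous dosing of the same compound in 20% hydroxypropyl-β-cyclodextrin, at 10.0/2.0 or 6.0/1.2 mg/kg po/iv.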

Rattus norvegicus [9] = assay: Antiinflammatory activity in rat model of complete Freund's adjuvant-induced inflammatory pain assessed as reduction in thermal hyperalgesia by measuring radiant heat latency at 30 mg/kg, po measured after 30 mins post dose; type: functional, organism-based
Summary of the method: (§3)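 CFA rats were confirmed thermally hypersensitive by radiant heat latency (75% cut-off) on test day. They were then dosed p.o. at 2.5 mL/kg with 30 mg/kg in 10% NMP/20% Solutol, or vehicle alone. Paw withdrawal latency to radiant heat was read at 30, 60, 120, 180 and 300 min post-dose. One-way ANOVA with Dunnett's post test.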

[10] = AUClast in rat at 6 mg/kg, po; type: ADME, organism-based; parameters: dose 6 mg/kg, route oral, time 0 - last; conditions: in vivo; summary of the method: as §2
[11] = Half life in rat at 1.2 mg/kg, iv; type: ADME, organism-based; conditions: in vivo; summary of the method: as §2
L-type calcium channel = L-type calcium channel (Homo sapiens, UniProt O60840+Q01668+Q13698+Q13936); assay: Inhibition of L-type calcium channel (unknown origin) at 1 uM relative to control; type: protein assay
[12] = Plasma concentration in rat model of complete Freund's adjuvant-induced inflammatory pain at 30 mg/kg, po after 1 hr; type: ADME, organism-based
Summary of the method: (§4)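 In separate studies, drug levels in plasma, brain and spinal cord were measured in rats after a 30 mg/kg p.o. dose, sampled at 1 h or 2 h.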

Rattus norvegicus [13] = assay: Antiinflammatory activity in rat model of complete Freund's adjuvant-induced inflammatory pain assessed as reduction in thermal hyperalgesia by measuring radiant heat latency at 30 mg/kg, po measured after 180 mins post dose; type: functional, organism-based; summary of the method: as §3
[14] = biological target: Voltage-gated inwardly rectifying potassium channel KCNH2 (Homo sapiens, UniProt Q12809); assay: Inhibition of human ERG
Voltage-gated inwardly rectifying potassium channel KCNH2, sequence (Q12809 whole entry): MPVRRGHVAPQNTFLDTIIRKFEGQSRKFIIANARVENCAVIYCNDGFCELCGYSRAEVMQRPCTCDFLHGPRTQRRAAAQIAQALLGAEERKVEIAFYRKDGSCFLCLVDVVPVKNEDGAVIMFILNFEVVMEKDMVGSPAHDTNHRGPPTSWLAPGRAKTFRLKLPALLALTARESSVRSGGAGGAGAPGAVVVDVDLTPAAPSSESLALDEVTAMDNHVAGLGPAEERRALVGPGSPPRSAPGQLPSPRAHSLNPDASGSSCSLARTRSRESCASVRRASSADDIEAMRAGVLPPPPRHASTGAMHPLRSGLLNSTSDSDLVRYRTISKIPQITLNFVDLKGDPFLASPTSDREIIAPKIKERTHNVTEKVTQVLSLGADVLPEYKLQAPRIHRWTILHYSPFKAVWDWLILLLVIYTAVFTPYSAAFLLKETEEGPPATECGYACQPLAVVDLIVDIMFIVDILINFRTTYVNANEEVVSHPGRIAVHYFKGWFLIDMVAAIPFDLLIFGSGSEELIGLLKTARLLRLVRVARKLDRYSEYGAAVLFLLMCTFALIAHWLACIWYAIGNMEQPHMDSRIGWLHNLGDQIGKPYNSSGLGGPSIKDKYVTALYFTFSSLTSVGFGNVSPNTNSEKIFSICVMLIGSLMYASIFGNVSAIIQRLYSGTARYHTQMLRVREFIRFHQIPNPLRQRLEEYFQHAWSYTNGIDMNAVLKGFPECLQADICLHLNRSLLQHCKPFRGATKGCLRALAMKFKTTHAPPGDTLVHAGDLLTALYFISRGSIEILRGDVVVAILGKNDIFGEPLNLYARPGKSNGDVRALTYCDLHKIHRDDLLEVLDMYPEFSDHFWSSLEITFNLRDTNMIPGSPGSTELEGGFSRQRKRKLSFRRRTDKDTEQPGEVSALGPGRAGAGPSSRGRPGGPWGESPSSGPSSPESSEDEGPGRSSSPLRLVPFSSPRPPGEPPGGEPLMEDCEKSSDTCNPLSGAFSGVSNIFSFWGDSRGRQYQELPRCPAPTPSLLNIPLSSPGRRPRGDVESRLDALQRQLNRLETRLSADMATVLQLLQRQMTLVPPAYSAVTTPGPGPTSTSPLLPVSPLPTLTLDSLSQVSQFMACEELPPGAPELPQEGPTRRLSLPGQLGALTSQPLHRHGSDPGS

[15] = Drug uptake in brain of rat model of complete Freund's adjuvant-induced inflammatory pain at 30 mg/kg, po after 1 hr; type: ADME, organism-based; conditions: read-out: Drug uptake; summary of the method: as §4
[16] = Clearance in rat at 6 mg/kg, po or 1.2 mg/kg, iv; type: ADME, organism-based; conditions: in vivo; summary of the method: as §2
[17] = Oral bioavailability in rat at 6 mg/kg; type: ADME, organism-based; conditions: in vivo; summary of the method: as §2
[18] = Cmax in rat at 6 mg/kg, po; type: ADME, organism-based; parameters: dose 6 mg/kg, route oral; conditions: in vivo; summary of the method: as §2
[19] = Drug uptake in spinal cord of rat model of complete Freund's adjuvant-induced inflammatory pain at 30 mg/kg, po after 1 hr; type: ADME, organism-based; conditions: read-out: Drug uptake; summary of the method: as §4
Rattus norvegicus [20] = assay: Antinociceptive activity in Sprague-Dawley rat model of CCI-induced neuropathic pain assessed as reduction in acetone-induced nocifensive response at 30 mg/kg, po measured after 3 hrs relative to control; type: functional
Summary of the method: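 CCI rats were given 30 mg/kg p.o. in 10% Solutol/20% HP-β-CD, or vehicle. Cold allodynia was scored as brisk hindpaw withdrawal to acetone applied to the affected paw, over five applications, before dosing and hourly for 3 h. Percent inhibition is relative to the time-zero responses. Two-way repeated-measures ANOVA with Bonferroni test.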

[21] = Oral bioavailability in rat at 10 mg/kg; type: ADME, organism-based; conditions: in vivo; summary of the method: as §2
[22] = Drug uptake in brain of rat model of complete Freund's adjuvant-induced inflammatory pain at 30 mg/kg, po after 2 hrs; type: ADME, organism-based; conditions: read-out: Drug uptake; summary of the method: as §4
[23] = Half life in rat at 2 mg/kg, iv; type: ADME, organism-based; conditions: in vivo; summary of the method: as §2
[24] = Volume of distribution at steady state in rat at 10 mg/kg, po or 2 mg/kg, iv; type: ADME, organism-based; conditions: in vivo, read-out: Vdss; summary of the method: as §2
[25] = AUClast in rat at 10 mg/kg, po; type: ADME, organism-based; parameters: dose 10 mg/kg, time 0 - last, route oral; conditions: in vivo; summary of the method: as §2
[26] = Cmax in rat at 10 mg/kg, po; type: ADME, organism-based; parameters: dose 10 mg/kg, route oral; conditions: in vivo; summary of the method: as §2
[27] = Clearance in rat at 10 mg/kg, po or 2 mg/kg, iv; type: ADME, organism-based; conditions: in vivo; summary of the method: as §2
[28] = Plasma concentration in rat model of complete Freund's adjuvant-induced inflammatory painat 30 mg/kg, po after 2 hrs; type: ADME, organism-based; summary of the method: as §4

| SMILES | remaining at 10 min [1] [%] | IC50 [2] [nM] | remaining at 10 min [3] [%] | IC50 [4] [nM] | IC50 [5] [nM] | also measured |
| --- | --- | --- | --- | --- | --- | --- |
| COc1ccccc1-n1nc(C2CCOC(C)(C)C2)cc1-c1ccc(Cl)cc1 (stereo not given) | 98 | 2 | 21 | 55 | 150 | – |
| CC1(C)CC(c2cc(-c3ccc(Cl)cc3)n(-c3ccncc3)n2)CC(C)(C)O1 | – | 7 | – | – | – | – |
| COCCCc1cc(-c2ccc(Cl)cc2)n(-c2ccccc2OC)n1 | 58 | – | 4 | – | – | inhibition [6]: 50%; inhibition [7]: 50% |
| COc1ccccc1-n1nc(C2CC(C)(C)OC(C)(C)C2)cc1-c1ccc(C)nc1 | – | 6 | – | – | – | – |
| COc1ccccc1-n1nc(C2C[C@H](C)O[C@@H](C)C2)cc1-c1ccc(Cl)cc1 (relative stereo) | 40 | 2 | 14 | – | – | – |
| COc1ccccc1-n1nc(C2CC(C)(C)OC(C)(C)C2)cc1-c1ccc(C#N)cc1 | – | 1 | – | 85 | 130 | – |
| CCN(CC)c1ccccc1-n1nc(C2CC(C)(C)OC(C)(C)C2)cc1-c1ccc(Cl)cc1 | – | 1 | – | 100 | 590 | – |
| CC1(C)CC(c2cc(-c3ccc(Cl)cc3)n(-c3ccccn3)n2)CC(C)(C)O1 | – | 12 | – | – | – | – |
| CCOc1ccc(-c2cc(C3CC(C)(C)OC(C)(C)C3)nn2-c2ccccc2OC)cn1 | – | 5 | – | 44 | 200 | – |
| COc1ccccc1-n1nc(C2=CC(C)(C)OC(C)(C)C2)cc1-c1ccc(Cl)cc1 | 96 | 3 | 37 | – | – | – |
| COc1ccccc1-n1nc(C2CC(C)(C)OC(C)(C)C2)cc1-c1csc(Cl)c1 | – | 6 | – | 28 | 62 | Vd [8]: 10.2 L/kg; Activity (Rattus norvegicus [9]): Active; AUC(0-t) [10]: 2660 ng·h/mL; half-life [11]: 10.2 h; inhibition at 1 µM (L-type calcium channel): 12%; concentration at 1 h [12]: 1100 nM; Activity (Rattus norvegicus [13]): inactive; IC50 [14]: 26000 nM; concentration at 1 h [15]: 2200 nM; clearance [16]: 15.9 mL/min/kg; bioavailability [17]: 49%; Cmax [18]: 369 ng/mL; concentration at 1 h [19]: 1900 nM |
| CCOc1ccc(-c2cc(C3CC(C)(C)OC(C)(C)C3)nn2-c2ccccc2OC)cc1 | – | 2 | – | 29 | 61 | – |
| COc1ccccc1-n1nc(C2CC(C)(C)OC(C)(C)C2)cc1-c1ccnc(Cl)c1 | – | – | – | 250 | 740 | – |
| COc1ccccc1-n1nc([C@@H]2CCO[C@H](C(C)C)C2)cc1-c1ccc(Cl)cc1 (relative stereo) | 66 | 7 | 21 | – | – | – |
| COc1ccccc1-n1nc([C@H]2C[C@@H](C)O[C@@H](C)C2)cc1-c1ccc(Cl)cc1 | 64 | 3 | 18 | 12 | 91 | – |
| COc1ccccc1-n1nc(C2CC(C)(C)OC(C)(C)C2)cc1-c1ccc(Cl)cc1 | 97 | 1 | 96 | 16 | 24 | Activity (Rattus norvegicus [9]): Active; inhibition in vivo at 30 mg/kg (Rattus norvegicus [20]): 51%; bioavailability [21]: 36%; concentration at 2 h [22]: 1200 nM; half-life [23]: 15.4 h; inhibition at 1 µM (L-type calcium channel): 0%; Activity (Rattus norvegicus [13]): inactive; Vd [24]: 33.3 L/kg; IC50 [14]: 20000 nM; AUC(0-t) [25]: 1500 ng·h/mL; Cmax [26]: 127 ng/mL; clearance [27]: 37 mL/min/kg; concentration at 2 h [28]: 700 nM |
| COc1ccccc1-n1nc(C2CCOCC2)cc1-c1ccc(Cl)cc1 | 75 | 30 | 8 | – | – | – |
| COc1ccccc1-n1nc([C@@H]2CCO[C@@H](C(C)C)C2)cc1-c1ccc(Cl)cc1 (relative stereo) | 26 | 20 | 14 | – | – | – |
